Results from ChEMBL document CHEMBL5321206, “New amidine-benzenesulfonamides as iNOS inhibitors for the therapy of the triple negative breast cancer” (Eur J Med Chem, 2023).
The source made the active and inactive calls. No cut-off for these calls is given here.

Assays:
[1] = target: T1, Nitric oxide synthase, inducible (Homo sapiens, UniProt P35228); test: Inhibition of N-terminal his6-tagged recombinant human iNOS expressed in Escherichia coli at 1 uM preincubated for 15 mins followed by NADPH addition and measured after 30 mins by HPLC analysis relative to control; details: time 45.0 min
Procedure, shortened: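 Recombinant human iNOS in 100 mM HEPES pH 7.4 with 0.1 mM CaCl2, 1 mM DTT, 0.5 mg/mL BSA, 10 μM FMN, 10 μM FAD, 30 μM BH4, 10 μg/mL calmodulin and 10 μM L-Arg. Compound pre-incubated 15 min at 37 °C. NADPH added to start the reaction, run 30 min at 37 °C, stopped with cold CH3CN. Product measured by OPA/NAC derivatization and fluorescence HPLC (ex 335/em 439 nm). […] IC50 from seven concentrations in triplicate, mean ± SD.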

[2] = target: T2, Nitric oxide synthase 3 (Bos taurus) (UniProt P29473); test: Inhibition of full length N-terminal his-tagged bovine eNOS (2 to 1205 residues) expressed in Escherichia coli at 10 uM preincubated for 15 mins followed by NADPH addition and measured after 30 mins by HPLC analysis relative to control; details: time 45.0 min
T2 sequence (whole entry): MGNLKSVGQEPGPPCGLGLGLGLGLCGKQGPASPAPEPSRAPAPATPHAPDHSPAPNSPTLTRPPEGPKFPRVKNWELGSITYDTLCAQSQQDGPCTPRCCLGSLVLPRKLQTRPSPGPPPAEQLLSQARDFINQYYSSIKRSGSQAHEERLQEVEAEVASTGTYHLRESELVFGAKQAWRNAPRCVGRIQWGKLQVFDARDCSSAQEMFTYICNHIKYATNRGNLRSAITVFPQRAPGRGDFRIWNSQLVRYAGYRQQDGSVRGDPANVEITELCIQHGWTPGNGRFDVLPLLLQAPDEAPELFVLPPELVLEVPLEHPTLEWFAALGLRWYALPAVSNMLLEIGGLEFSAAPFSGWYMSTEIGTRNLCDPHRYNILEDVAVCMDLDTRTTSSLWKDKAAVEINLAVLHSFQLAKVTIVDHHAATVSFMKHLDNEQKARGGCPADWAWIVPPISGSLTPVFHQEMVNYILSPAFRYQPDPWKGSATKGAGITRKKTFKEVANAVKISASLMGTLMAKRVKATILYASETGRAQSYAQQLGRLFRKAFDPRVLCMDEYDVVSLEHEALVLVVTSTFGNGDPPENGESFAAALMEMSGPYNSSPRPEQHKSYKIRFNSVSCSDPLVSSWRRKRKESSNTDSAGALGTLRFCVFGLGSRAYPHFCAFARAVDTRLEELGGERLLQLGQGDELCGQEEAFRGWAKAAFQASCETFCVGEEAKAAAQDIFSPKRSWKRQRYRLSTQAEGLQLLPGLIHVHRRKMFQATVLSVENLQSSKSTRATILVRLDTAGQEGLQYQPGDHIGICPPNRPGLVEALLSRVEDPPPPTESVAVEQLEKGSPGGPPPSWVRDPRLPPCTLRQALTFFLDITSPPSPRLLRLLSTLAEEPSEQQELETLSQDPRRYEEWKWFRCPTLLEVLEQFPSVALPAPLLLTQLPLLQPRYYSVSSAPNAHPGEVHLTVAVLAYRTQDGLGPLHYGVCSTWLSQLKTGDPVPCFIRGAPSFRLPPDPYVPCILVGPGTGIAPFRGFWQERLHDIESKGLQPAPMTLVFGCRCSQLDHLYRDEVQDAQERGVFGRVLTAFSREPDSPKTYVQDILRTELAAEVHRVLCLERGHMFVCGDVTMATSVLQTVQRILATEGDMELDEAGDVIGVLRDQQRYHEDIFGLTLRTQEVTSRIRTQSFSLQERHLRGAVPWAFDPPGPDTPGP
Procedure, shortened: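 Recombinant bovine eNOS in HEPES buffer with 2 mM CaCl2 plus the same cofactor mix as the iNOS assay (DTT, BSA, FMN, FAD, BH4, calmodulin, 10 μM L-Arg). Compound pre-incubated 15 min at 37 °C. NADPH-started reaction run 30 min at 37 °C, quenched with cold CH3CN. Read by OPA/NAC fluorescence HPLC. […] IC50 from seven concentrations in triplicate.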

MDA-MB-231 [3] = test: Antiproliferative activity against human MDA-MB-231 cells assessed as reduction in cell viability measured after 5 days by PrestoBlue reagent based assay; format: functional; details: MDA-MB-231, 120 h
Procedure, shortened: (§1)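 MDA-MB-231 cells grown in DMEM with 10% FBS and 2 mM L-glutamine. Seeded 2000 cells/well, grown 24 h, then treated 5 days over 0.001–100 μM in triplicate wells. Read with PrestoBlue (10% v/v, 120 min), fluorescence ex 540/em 590 nm. Normalized to 0.1% DMSO controls. EC50 from sigmoidal variable-slope fit, mean ± SD, n = 3 independent experiments.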

[4] = target: T1, Nitric oxide synthase, inducible; test: Inhibition of N-terminal his6-tagged recombinant human iNOS expressed in Escherichia coli preincubated for 15 mins followed by NADPH addition and measured after 30 mins by HPLC analysis
Procedure, shortened: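 Recombinant human iNOS in 100 mM HEPES pH 7.4 with 0.1 mM CaCl2, 1 mM DTT, 0.5 mg/mL BSA, 10 μM FMN, 10 μM FAD, 30 μM BH4, 10 μg/mL calmodulin and 10 μM L-Arg. NADPH added to start the reaction, run 30 min at 37 °C, stopped with cold CH3CN. IC50 from seven concentrations in triplicate, mean ± SD.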

Nitric oxide synthase 3 = target: T3, Nitric oxide synthase 3 (Bos taurus, UniProt P29473); test: Inhibition of full length N-terminal his-tagged bovine eNOS (2 to 1205 residues) expressed in Escherichia coli preincubated for 15 mins followed by NADPH addition and measured after 30 mins by HPLC analysis
T3 sequence (P29473 whole entry): T2 sequence (whole entry)
Procedure, shortened: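 Recombinant bovine eNOS in HEPES buffer with 2 mM CaCl2 plus the same cofactor mix as the iNOS assay (DTT, BSA, FMN, FAD, BH4, calmodulin, 10 μM L-Arg). NADPH-started reaction run 30 min at 37 °C, quenched with cold CH3CN. Read by OPA/NAC fluorescence HPLC. IC50 from seven concentrations in triplicate.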

MCF-12A [5] = test: Antiproliferative activity against human MCF-12A cells assessed as reduction in cell viability measured after 5 days by PrestoBlue reagent based assay; format: functional; details: 120 h
Procedure, shortened: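 MCF-12A cells (DMEM/F12 1:1, 5% equine serum, EGF, hydrocortisone, cholera toxin, insulin) seeded 2000 cells/well, grown 24 h, then exposed 5 days to 0.001–100 μM in triplicate. Read with PrestoBlue (10% v/v, 120 min), ex 540/em 590 nm. Normalized to 0.1% DMSO controls. EC50 from sigmoidal variable-slope fit, mean ± SD of 3 independent experiments.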

MCF-12A [6] = test: Antiproliferative activity against human MCF-12A cells assessed as reduction in cell viability at 50 uM measured after 5 days by PrestoBlue reagent based assay relative to control; format: functional; details: time 5 day
Procedure, shortened: (§2)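 MCF-12A cells grown in DMEM/F12 (1:1) with 5% equine serum, EGF, hydrocortisone, cholera toxin and insulin, at 37 °C and 5% CO2. Seeded 2000 cells/well in triplicate and grown 24 h, then treated 5 days. Read with PrestoBlue (10% v/v, 120 min), fluorescence ex 540/em 590 nm. Viability normalized to 0.1% DMSO-treated cells (100%).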

MCF-12A [7] = test: Antiproliferative activity against human MCF-12A cells assessed as reduction in cell viability at 25 uM measured after 5 days by PrestoBlue reagent based assay relative to control; format: functional; details: time 5.0 day; procedure, shortened: as §2
MDA-MB-231 [8] = test: Inhibition of cell migration in human MDA-MB-231 cells assessed as reduction in cell motility incubated for 24 hrs by scratch wound healing assay; format: functional, cell-based
Procedure, shortened: (§3)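 MDA-MB-231 cells seeded 20×10^4 cells/well, incubated 12 h, then serum-starved (1% FBS) for 24 h. Monolayer scratched with a pipette tip, washed with PBS and treated at 25 μM in starvation medium, with 0.1% DMSO as control. Wound imaged at 0 and 24 h (4× objective). Wound area measured to give percent closure.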

MDA-MB-231 [9] = test: Inhibition of cell migration in human MDA-MB-231 cells assessed as reduction in wound closure incubated for 24 hrs by microscopic analysis; format: functional; parameters: scale not given: the % may be the effect or the level left; procedure, shortened: as §3
[10] = Metabolic stability in rat liver microsome assessed as half life pretreated for 5 mins followed by NADPH and measured after 60 mins by HPLC analysis; format: ADME; details: liver microsomes, time 65 min
Procedure, shortened: (§4)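 Compound from 2 mM DMSO stock diluted in PBS with Sprague–Dawley rat liver microsomes and warmed 5 min at 37 °C. NADPH (10 mM stock) added, incubated 60 min at 37 °C, quenched with cold CH3CN and centrifuged. At least three repeats, verapamil as positive control. CLint scaled using 45 mg microsomal protein/g liver and 40 g liver/kg body weight.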

[11] = Metabolic stability in rat liver microsome assessed as hepatic clearance pretreated for 5 mins followed by NADPH and measured after 60 mins by HPLC analysis; format: ADME; details: liver microsomes, time 65 min; procedure, shortened: as §4
MDA-MB-231 (human) = test: Potency index, ratio of 1400W EC50 to test compound EC50 for antiproliferative activity against human MDA-MB-231 cells assessed as reduction in cell viability measured after 5 days by PrestoBlue reagent based assay; details: time 5 day
[12] = target: T1, Nitric oxide synthase, inducible; test: Inhibition of iNOS (unknown origin)
MDA-MB-231 [13] = test: Antiproliferative activity against human MDA-MB-231 cells assessed as reduction in cell viability upto 100 uM measured after 5 days by PrestoBlue reagent based assay; format: functional; details: time 5.0 day; procedure, shortened: as §1

T1 sequence (P35228 whole entry): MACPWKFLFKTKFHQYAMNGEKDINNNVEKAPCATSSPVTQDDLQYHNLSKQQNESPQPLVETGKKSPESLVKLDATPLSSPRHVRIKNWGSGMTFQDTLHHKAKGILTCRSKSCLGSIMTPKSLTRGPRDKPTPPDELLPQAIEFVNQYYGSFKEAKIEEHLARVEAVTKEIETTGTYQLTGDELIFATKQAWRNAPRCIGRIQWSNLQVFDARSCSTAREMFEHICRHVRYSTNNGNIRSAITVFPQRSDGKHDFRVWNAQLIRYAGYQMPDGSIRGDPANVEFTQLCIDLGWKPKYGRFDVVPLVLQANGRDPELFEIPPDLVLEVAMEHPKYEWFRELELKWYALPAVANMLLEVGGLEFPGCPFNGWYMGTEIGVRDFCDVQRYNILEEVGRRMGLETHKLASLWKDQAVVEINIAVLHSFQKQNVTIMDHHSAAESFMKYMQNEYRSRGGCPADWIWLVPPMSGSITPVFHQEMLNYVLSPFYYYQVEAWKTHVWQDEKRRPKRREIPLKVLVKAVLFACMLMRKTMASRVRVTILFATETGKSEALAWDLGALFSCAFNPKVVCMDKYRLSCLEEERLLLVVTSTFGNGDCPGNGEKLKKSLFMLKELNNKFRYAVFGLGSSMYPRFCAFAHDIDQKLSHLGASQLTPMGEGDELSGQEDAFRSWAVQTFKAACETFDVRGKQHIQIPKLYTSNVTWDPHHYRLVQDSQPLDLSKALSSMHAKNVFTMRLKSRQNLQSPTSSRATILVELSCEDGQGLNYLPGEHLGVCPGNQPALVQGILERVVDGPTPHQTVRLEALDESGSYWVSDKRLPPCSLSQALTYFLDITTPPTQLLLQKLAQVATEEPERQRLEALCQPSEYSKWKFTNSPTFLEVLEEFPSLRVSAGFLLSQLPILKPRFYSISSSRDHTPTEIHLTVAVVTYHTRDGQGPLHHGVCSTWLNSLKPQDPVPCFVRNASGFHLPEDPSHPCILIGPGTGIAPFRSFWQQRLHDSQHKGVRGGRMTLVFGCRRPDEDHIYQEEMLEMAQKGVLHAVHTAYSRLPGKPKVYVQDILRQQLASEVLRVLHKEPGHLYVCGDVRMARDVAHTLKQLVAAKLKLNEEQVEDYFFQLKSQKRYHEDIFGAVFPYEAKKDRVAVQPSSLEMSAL

`N=C(NCc1cccc(CNS(=O)(=O)c2ccc([N+](=O)[O-])cc2)c1)c1ccccc1` gave an inhibition [1] of 71% and an inhibition [2] of 35%.

With `N=C(NCc1ccc(NS(=O)(=O)c2ccc([N+](=O)[O-])cc2)cc1)c1ccc(Cl)cc1` the inhibition [1] was 69% and the inhibition [2] was 46%.

In the case of `CC(=N)NCc1cccc(CNS(=O)(=O)c2ccc(C)cc2)c1`, the inhibition [1] is reported as “inactive” and the inhibition [2] is reported as “inactive”.

With `N=C(NCc1cccc(CNS(=O)(=O)c2ccc([N+](=O)[O-])cc2)c1)c1ccc(C(F)(F)F)cc1` the inhibition [1] was 72% and the inhibition [2] was 26%.

For `CC(=N)NCc1cccc(CN)c1` [1400W], the EC50 (MDA-MB-231 [3]) was greater than 100 µM.

With `Br.Cc1ccc(S(=O)(=O)NCc2cccc(CNC(=N)c3ccccc3)c2)cc1` the inhibition [1] was 83%, the inhibition [2] was “inactive” and the IC50 [4] was 0.065 µM. For the same compound, the IC50 (Nitric oxide synthase 3) was greater than 50 µM, the EC50 (MDA-MB-231 [3]) was 24.7 µM and the EC50 (MCF-12A [5]) was 79 µM. For the same compound, the Activity (MCF-12A [6]) was 91%, the Activity (MCF-12A [7]) was “inactive” and the Activity (MDA-MB-231 [8]) was “Active”. The Activity (MDA-MB-231 [9]) was 15%, the half-life [10] was 38 min and the CLint scaled [11] was 39.6 mL/min/kg. The “Ratio EC50” value (MDA-MB-231 (human)) was 4.

`Cc1ccc(S(=O)(=O)NCc2cccc(CNC(=N)c3ccc(C(F)(F)F)cc3)c2)cc1` showed an inhibition [1] of 59% and an inhibition [2] of 28%.

In the case of `N=C(NCc1cccc(CNS(=O)(=O)c2ccc([N+](=O)[O-])cc2)c1)c1ccc(Cl)cc1`, the inhibition [1] is reported as 65% and the inhibition [2] is reported as 19%.

With `CC(=N)NCc1ccc(NS(=O)(=O)c2ccc([N+](=O)[O-])cc2)cc1` the inhibition [1] was “inactive” and the inhibition [2] was “inactive”.

Compound `Cc1ccc(S(=O)(=O)NCc2cccc(CNC(=N)c3ccc(Cl)cc3)c2)cc1` has an inhibition [1] of 72% and an inhibition [2] of 18%.

In the case of `COC(=O)[C@@H](N)CCCNC(=N)N[N+](=O)[O-]` [L-NAME], the IC50 [12] is reported as 13.5 µM.

For `N=C(NCc1ccc(NS(=O)(=O)c2ccc([N+](=O)[O-])cc2)cc1)c1ccc(C(F)(F)F)cc1`, the inhibition [1] was “inactive” and the inhibition [2] was “inactive”.

With `N=C(NCc1ccc(NS(=O)(=O)c2ccc([N+](=O)[O-])cc2)cc1)c1ccccc1` the inhibition [1] was 52%, the inhibition [2] was “inactive” and the IC50 [4] was 0.832 µM. For the same compound, the IC50 (Nitric oxide synthase 3) was greater than 50 µM, the EC50 (MDA-MB-231 [3]) was greater than 100 µM and the Activity (MDA-MB-231 [13]) was “inactive”.
